Molecular target: Transient receptor potential cation channel subfamily V member 1 (Rattus norvegicus, UniProt O35433)
Experiment: Antagonist activity at TRPV1 in Sprague-Dawley rat DRG neurons assessed as inhibition of capsaicin-induced [45]Ca2+ uptake
Assay type: functional
Outline: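 Neonatal rat DRG neurons from all spinal levels were dissociated with collagenase/trypsin, then grown 3 days on poly-D-ornithine (1500–1700 neurons/well) in DME/F12 with 10% horse serum and C6-conditioned medium, with cytosine arabinoside for the first 2 days. Cells were exposed to ⁴⁵Ca²⁺, 0.5 capsaicin and compound for 10 min at room temperature, lysed in 0.3% SDS, and scintillation-counted. IC50 = 50% reduction of capsaicin response.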

Transient receptor potential cation channel subfamily V member 1, sequence (O35433 whole entry): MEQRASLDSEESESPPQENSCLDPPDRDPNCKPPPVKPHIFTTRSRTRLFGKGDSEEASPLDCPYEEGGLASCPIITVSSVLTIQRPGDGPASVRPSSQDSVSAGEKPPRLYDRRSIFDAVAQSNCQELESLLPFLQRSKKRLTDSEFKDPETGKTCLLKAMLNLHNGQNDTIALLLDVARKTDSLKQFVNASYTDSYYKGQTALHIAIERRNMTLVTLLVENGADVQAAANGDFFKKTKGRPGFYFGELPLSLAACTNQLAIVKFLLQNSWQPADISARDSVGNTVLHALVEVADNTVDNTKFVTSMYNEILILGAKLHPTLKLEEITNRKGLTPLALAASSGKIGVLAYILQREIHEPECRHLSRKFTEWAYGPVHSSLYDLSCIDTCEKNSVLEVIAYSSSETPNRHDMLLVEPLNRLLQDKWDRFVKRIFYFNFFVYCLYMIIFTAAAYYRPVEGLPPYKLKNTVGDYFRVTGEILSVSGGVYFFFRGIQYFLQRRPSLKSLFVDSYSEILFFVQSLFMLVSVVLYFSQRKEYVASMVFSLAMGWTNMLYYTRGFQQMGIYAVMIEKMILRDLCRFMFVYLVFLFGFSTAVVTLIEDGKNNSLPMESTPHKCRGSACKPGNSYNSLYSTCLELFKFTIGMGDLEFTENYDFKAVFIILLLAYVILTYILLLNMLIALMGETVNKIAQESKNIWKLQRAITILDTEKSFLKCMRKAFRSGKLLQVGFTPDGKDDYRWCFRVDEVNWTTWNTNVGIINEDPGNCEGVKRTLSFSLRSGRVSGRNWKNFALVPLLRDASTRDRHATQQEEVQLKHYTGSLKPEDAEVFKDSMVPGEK

IC50 [µM]	SMILES
0.1	Cc1cc(CNC(=O)CCc2ccc(C(C)(C)C)cc2)cc(Cl)c1NS(C)(=O)=O
0.08	Cc1cc(CNC(=S)CCc2ccc(C(C)(C)C)cc2)cc(Cl)c1NS(C)(=O)=O
0.032	C=Cc1cc(CNC(=S)CCc2ccc(C(C)(C)C)cc2)cc(F)c1NS(C)(=O)=O
0.028	CC(C)(C)c1ccc(CCC(=S)NCc2cc(F)c(NS(C)(=O)=O)c(C#N)c2)cc1
0.62	Cc1cc(CNC(=O)CCc2ccc(C(C)(C)C)cc2)cc(C)c1NS(C)(=O)=O
0.096	CC(C)(C)c1ccc(CCC(=S)NCc2ccc(NS(C)(=O)=O)c(Cl)c2)cc1
0.06	Cc1cc(CNC(=S)CCc2ccc(C(C)(C)C)cc2)ccc1NS(C)(=O)=O
2.9	Cc1cc(CNC(=S)CCc2ccc(C(C)(C)C)cc2)cc(C)c1NS(C)(=O)=O

The next lines start with the compound.

SMILES	IC50 [µM]
CC(C)(C)c1ccc(CCC(=S)NCc2ccc(NS(C)(=O)=O)c(I)c2)cc1	0.3
CC(C)(C)c1ccc(CCC(=O)NCc2cc(F)c(NS(C)(=O)=O)c(C3CC3)c2)cc1	0.36
COC(=O)c1cc(CNC(=S)CCc2ccc(C(C)(C)C)cc2)ccc1NS(C)(=O)=O	3.7
CC(C)(C)c1ccc(CCC(=S)NCc2ccc(NS(C)(=O)=O)c(F)c2)cc1	0.04
C#Cc1cc(CNC(=S)CCc2ccc(C(C)(C)C)cc2)cc(F)c1NS(C)(=O)=O	0.075
CC(C)(C)c1ccc(CCC(=S)NCc2ccc(NS(C)(=O)=O)c(C(F)(F)F)c2)cc1	0.94
CC(=O)c1cc(CNC(=S)CCc2ccc(C(C)(C)C)cc2)ccc1NS(C)(=O)=O	1
CCc1cc(CNC(=S)CCc2ccc(C(C)(C)C)cc2)ccc1NS(C)(=O)=O	0.24
CC(C)(C)c1ccc(CCC(=S)NCc2ccc(NS(C)(=O)=O)c(C#N)c2)cc1	0.055
CC(C)(C)c1ccc(CCC(=S)NCc2ccc(NS(C)(=O)=O)cc2C(F)(F)F)cc1	2.4
CC(C)(C)c1ccc(CCC(=S)NCc2ccc(NS(C)(=O)=O)c(C(=O)O)c2)cc1	22.6
CC(C)(C)c1ccc(CCC(=S)NCc2cc(F)c(NS(C)(=O)=O)c(C3CC3)c2)cc1	0.27
CC(C)(C)c1ccc(CCC(=S)NCc2ccc(NS(C)(=O)=O)cc2Cl)cc1	3.5
CC(C)(C)c1ccc(CCC(=S)NCc2ccc(NS(C)(=O)=O)c([N+](=O)[O-])c2)cc1	0.072
C=Cc1cc(CNC(=S)CCc2ccc(C(C)(C)C)cc2)ccc1NS(C)(=O)=O	0.061
